Source: PubChem
OXTR agonist = human OXTR agonists, primary screen, fluorescence, CHO-OTR cells, Fluo-8 calcium. Fluo-8 calcium fluorescence; normalized: DMSO 0%, oxytocin 100%. activation, % at 3 µM. 320,000 tested, 0.32% active. AID 2435, 2010;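 active means activation above the mean of all tested compounds plus 3 SD, cutoff set per screening run, cut at about 20% in these data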;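 further: peak over basal fluorescence ratio from a 100 s FLIPR kinetic read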
TRPML3 agonist = human TRPML3 channel agonists, primary screen, cell-based, HEK293 TRPML3-YFP, Fluo-8 calcium fluorescence, 3 µM | activation, % at 3 µM | 220,000 tested, 0.29% active | 100% = the carbachol control signal;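 active means activation above its plate's cutoff, the mean activation of the plate's test wells plus 3 SD, cut at about 12% in these data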
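Test system: HEK293 cells stably carrying human TRPML3-YFP; Doses: single dose, 3 µM final nominal compound, 0.3% DMSO final; Schedule: dye loading 1 h 37 °C then 30 min ambient, 125 s read; Technique: Fluo-8 calcium fluorescence; Benchmarks: high control carbachol 87 µM, low control DMSO.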
OXTR potentiator = human OXTR potentiators, primary screen, fluorescence, CHO-OTR cells, Fluo-8 calcium; AID 2445, 2010; activation, % at 3 µM; 320,000 tested, 0.061% active; Oxytocin receptor (Homo sapiens), P30559; Fluo-8 calcium fluorescence, potentiator mode; 0% = oxytocin EC15, 100% = EC100;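 active means activation above that plate's cutoff, the mean activation of tested compounds plus 3 SD, cut at about 6.6% in these data, passing the limit was not always enough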
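test system = CHO-OTR cells, human receptor | compound = single-point 3.0 µM | schedule = 6 min compound pre-incubation at room temperature, 100 s kinetic read | signal = Fluo-8 no-wash calcium dye fluorescence, excitation 470-495 nm, emission 515-575 nm | repeats = single well per compound, singlicate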
V1aR counter = agonists of human V1a receptor, primary screen, counter-screen for OXTR agonist project, fluorescence, CHO-V1R cells; Fluo-8 calcium fluorescence, agonist mode; 0% DMSO, 100% 3 nM vasopressin; activation, % at 3 µM; 320,000 tested, 0.25% active; AID 2797, 2010;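 active means activation above the mean activation of all tested compounds plus 3 SD, per screening run, cut at about 20% in these data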;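 further: signal is peak over basal fluorescence ratio across a 100 second FLIPR read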
Target sequence (P37288 whole entry, looked up): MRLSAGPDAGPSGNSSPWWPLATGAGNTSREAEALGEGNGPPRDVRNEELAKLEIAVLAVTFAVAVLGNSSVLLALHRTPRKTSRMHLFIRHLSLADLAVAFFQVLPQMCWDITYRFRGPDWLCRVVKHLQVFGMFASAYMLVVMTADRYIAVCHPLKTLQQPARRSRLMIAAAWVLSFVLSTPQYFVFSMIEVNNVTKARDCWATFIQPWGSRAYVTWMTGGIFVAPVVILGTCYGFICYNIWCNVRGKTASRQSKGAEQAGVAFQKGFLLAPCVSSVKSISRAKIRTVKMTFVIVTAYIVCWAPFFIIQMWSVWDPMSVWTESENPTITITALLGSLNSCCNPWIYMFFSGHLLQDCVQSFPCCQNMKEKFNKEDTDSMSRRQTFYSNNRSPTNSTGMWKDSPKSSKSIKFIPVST
CRFBP-R2 agonist = agonists of CRF-BP/CRF-R2 complex, primary screen, cell-based, HEK293, calcium dye fluorescence, uHTS; calcium dye fluorescence (FLIPR); percent of saturating CRF peptide response; activation, % at 13.2 µM; 350,000 tested, 0.46% active; AID 588473, 2011;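 active means activation of at least 50%, plus an integration ratio under a set limit after plate pattern correction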
zfTRPN1 agonist = zebrafish TRPN1 channel agonists, primary screen, cell-based, HEK293, calcium fluorescence. activation, % at 3 µM. AID 1424, 2008. 220,000 tested, 0.18% active. HEK293 zebrafish TRPN1-YFP, Fluo-8 calcium fluorescence; 100% = response to 87 µM carbachol. transient receptor potential cation channel N1 (TRPN1/NompC), Danio rerio;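 active means activation above its plate's cutoff, the mean activation of test wells on that plate plus 3 SD, cut at about 19% in these data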
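Material – zebrafish TRPN1-YFP in HEK293 cells · Doses – 3 µM single point · Schedule – dye 1 h 37 °C plus 30 min RT · Signal – Fluo-8 calcium fluorescence, excitation 470-495 nm, emission 515-575 nm · Read-out – % activation versus carbachol response · Control set – carbachol high, DMSO low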
OXTR pot confirm = human OXTR potentiators, confirmation, fluorescence, CHO-OTR cells, triplicate; shares compounds with OXTR potentiator; Fluo-8 calcium fluorescence, potentiation; scaled from low-dose to maximal oxytocin; activation, % at 3 µM; 180 tested, under 10 active;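 active means mean percent activation over triplicates above a cutoff set from solvent-only control plates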;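 further: compounds tested in the presence of an EC15 dose of oxytocin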
Large screens that a line does not name were inactive (follow-up assays come after a bar, where shown). Shown are actives, neighbours in structure and some others; about 0.85% of the full set was active somewhere.

c1ccc(-c2noc(CSc3nc4ccccc4o3)n2)cc1	OXTR potentiator 13 | OXTR pot confirm inactive
Cc1ccc(-n2cc(C(=O)c3cc(Cl)ccc3O)cc(C#N)c2=O)cc1	none
Cc1cc(C(C)(C)C)oc1C(=O)N(CC(=O)NC1CCCC1)c1ccc(F)cc1	none
CCOc1cc(/C=N/NC(=O)C(=O)NC2CC2)cc(Br)c1O	OXTR potentiator 16 | OXTR pot confirm inactive
COc1ccc(C2C(C(=O)c3ccco3)=C(O)C(=O)N2c2nnc(C)s2)cc1 (configuration not stated)	none
CCOc1cc(/C=N/NC(=O)C(N)=O)cc(Br)c1O	none
Clc1ccc(-c2nnc(SCc3nc(-c4ccccc4)no3)o2)cc1	none
Cc1cc(C)n(-c2cc(C(C)(C)C)nc3c(-c4ccc(Cl)cc4)cnn23)n1	OXTR potentiator 13 | OXTR pot confirm 7.8
N#Cc1cn(-c2ccccc2)nc1-c1ccco1	OXTR potentiator 13 | OXTR pot confirm inactive
COc1ccc(NS(=O)(=O)c2cccc(C(=O)N/N=C/c3cn(-c4ccccc4)nc3-c3ccc(OC)cc3)c2)cc1	OXTR potentiator 8.9 | OXTR pot confirm inactive
CC(NC(=O)/C(C#N)=C/c1ccc(C(=O)O)cc1)c1ccccc1 (configuration not stated)	OXTR potentiator 13 (no result: TRPML3 agonist, zfTRPN1 agonist) | OXTR pot confirm inactive
COc1ccc(CNC(=O)Cn2nnc(-c3ccc(NC(=O)C4CCCCC4)cc3)n2)cc1	none
CCN(C(=S)Nc1cccc2ccccc12)c1ccccc1	none (no result: OXTR agonist, TRPML3 agonist, OXTR potentiator, V1aR counter, zfTRPN1 agonist)
CCCN(c1nc(C)cc(OC)n1)S(=O)(=O)c1ccccc1	OXTR potentiator 13 | OXTR pot confirm inactive
CCCCn1c(-c2ccoc2C)n[nH]c1=S	OXTR potentiator 10 | OXTR pot confirm inactive
Cc1coc2c(C)c3oc(=O)c(CCC(=O)NCCCN4CCCC4=O)c(C)c3cc12	OXTR potentiator 12 (no result: TRPML3 agonist, zfTRPN1 agonist) | OXTR pot confirm inactive
Cc1cn([C@H]2C[C@H](O)[C@@H](COS(=O)(=O)O)O2)c(=O)[nH]c1=O	OXTR potentiator 14 (no result: TRPML3 agonist, zfTRPN1 agonist) | OXTR pot confirm inactive
COc1cc(C(=O)N2CCN(S(=O)(=O)c3cccc(F)c3)CC2)ccc1OCC(=O)N1CCOCC1	none (no result: TRPML3 agonist, zfTRPN1 agonist)
CC12CCC(=O)N1C(C(=O)NNC(=O)c1ccc(F)cc1)CS2 (configuration not stated)	none (no result: TRPML3 agonist, zfTRPN1 agonist)
CCOc1ccc(C(=O)NCC(=O)NNC(=O)c2ccco2)cc1OCC	none (no result: TRPML3 agonist, zfTRPN1 agonist)
CC1CCCC(NC(=O)COC(=O)c2ccccc2NC(=O)c2ccco2)C1C (configuration not stated)	OXTR potentiator 10 | OXTR pot confirm inactive
CCN(C(=S)NC(=O)CCc1ccccc1)c1ccccc1	OXTR potentiator 12 | OXTR pot confirm inactive
CCCCc1ccc(NC(=O)N[C@H](C(=O)O)C(C)CC)cc1 (some centres not stated)	OXTR potentiator 13 | OXTR pot confirm inactive
O=C(COC(=O)c1ccccc1NC(=O)c1ccco1)NC1CCCCC1	none
Cc1ccc(CONC(=O)c2cccc([N+](=O)[O-])c2)cc1	none (no result: TRPML3 agonist, zfTRPN1 agonist)
O=S(=O)(Nc1ccccc1C(F)(F)F)c1ccc(-c2ccccn2)s1	none (no result: OXTR agonist, TRPML3 agonist, OXTR potentiator, V1aR counter, zfTRPN1 agonist)
COc1ccc(CNC(=O)[C@H](Cc2ccccc2)NC(=O)C2CCNCC2)cc1	none (no result: TRPML3 agonist, zfTRPN1 agonist)
COc1ccc(N(C(=O)CNC(=O)c2cccs2)C(C(=O)NCC2CCCO2)c2ccc(OC)c(OC)c2)cc1 (configuration not stated)	none
CCOc1ccc(-c2c(C(=O)N/N=C/c3ccc(O)cc3)nnn2-c2nonc2N)cc1	OXTR potentiator 9.6 | OXTR pot confirm inactive
